PostGolgi yeast = growth inhibition of a yeast mutant, post-Golgi transport screen | post-Golgi transport phenotypic cell assay | actives 0.9% (n = 98,000) | inhibition, % at 10 µM;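 further: yeast cells grown in 1536-well plates; yeast grown about 18 h at 30C before absorbance read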
hDAT+cocaine = human DAT dopamine uptake with cocaine, either direction. B-score at 10 µM. Q01959. LLC-PK1 hDAT cells, [14C]-dopamine uptake with cocaine IC80; actives deviate in either direction. actives 1.3% (n = 110,000);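 active means Z score or B-score, a plate-position-corrected score, falls beyond the plate's 99.7% confidence bounds, in either direction; inactive means both scores lie inside the 99.7% bounds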;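 further: scored against the spread of the other compound wells on the same plate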
Ecoli tolC = E. coli tolC mutant growth inhibition; E. coli BW25113 tolC mutant growth, OD615; actives 2.2% (n = 65,000); growth inhibition, % at 10 µM (by protocol);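 active means growth inhibition at or above a cutoff equal to the mean over every tested compound plus 3 SD, cut at about 60% in these data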;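 further: growth measured after 20 h incubation at 37 °C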
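Doses: one dose of 10 µM final / Material: E. coli BW25113 ΔtolC::kan, tolC deletion mutant strain / Buffer or medium: LB with kanamycin 50 µg/mL / Evaluation: percent growth inhibition / Detection: optical density read at 615 nm / Incubation: 37 °C, 20 h exposure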
PostGolgi ctrl = inhibits growth of the yeast control strain; efflux-deficient yeast background strain, growth absorbance A615, 16 h; actives 5% (n = 98,000); inhibition, % at 10 µM
D1 allo mod = allosteric modulators of human D1 dopamine receptor | AID 641 | B-score at 10 µM | P21728 | HEK293 D1, CRE-luciferase, dopamine EC30 potentiation; actives deviate in either direction | actives 5.9% (n = 58,000);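 active means luminescence count or its row- and column-corrected plate score outside the 99.7% band of the plate's sample wells, on either side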
Target sequence (P21728 whole entry, looked up): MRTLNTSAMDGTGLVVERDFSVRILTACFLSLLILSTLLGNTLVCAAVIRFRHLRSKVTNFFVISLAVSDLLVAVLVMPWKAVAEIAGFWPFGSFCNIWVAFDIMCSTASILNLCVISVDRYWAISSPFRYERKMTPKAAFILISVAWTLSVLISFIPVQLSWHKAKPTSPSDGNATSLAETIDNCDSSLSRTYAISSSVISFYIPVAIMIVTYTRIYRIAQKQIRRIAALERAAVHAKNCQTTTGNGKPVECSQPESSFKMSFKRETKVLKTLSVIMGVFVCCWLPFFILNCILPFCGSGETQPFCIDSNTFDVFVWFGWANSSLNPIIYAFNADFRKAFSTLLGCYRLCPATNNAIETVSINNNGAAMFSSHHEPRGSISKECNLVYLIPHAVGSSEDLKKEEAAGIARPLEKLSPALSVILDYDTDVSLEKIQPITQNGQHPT
E coli WT exp = blocks growth of wild type E. coli BW25113 | OD600 absorbance | growth inhibition, % at 100 µM | actives 0.15% (n = 98,000) | AID 710;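 active means growth inhibition above about 50% at one test dose, limit read from the data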;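 further: growth measured after 20 h incubation at 37 °C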
D1 PAM confirm = D1 receptor (human) allosteric modulation, confirmed; actives 88% (n = 2,200); luminescence at 10 µM; shares compounds with D1 allo mod; HEK293 D1 CRE-luciferase, dopamine EC30 potentiation; active compounds read high;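 active means luminescence in either of two replicates above the same-plate mean plus 3 SD of the low-dose dopamine control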
D1 no dopamine = D1 (human) signaling in absence of dopamine | luminescence at 10 µM | actives 0.8% (n = 1,900) | HEK293 D1 CRE-luciferase, luminescence, no dopamine; active compounds read high | shares compounds with D1 allo mod; in the data active means luminescence above about 3900
Isoprot counter = alters isoproterenol CRE-luciferase response in HEK293 cells. shares compounds with D1 allo mod. HEK293 D1 CRE-luciferase, isoproterenol EC30 counter-screen. calls only at 10 µM. actives 63% (n = 2,200). AID 647;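 active means luminescence in either replicate above plate mean of wells with a partly effective reference agonist dose plus 3 SD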;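 further: isoproterenol raises cAMP through native beta-adrenoceptor Gs so signal bypasses D1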
Starred values were filed as active, the others as inactive; i = inactive; . = no result given; + = active, no number. Sampled rows, rich in hits. Any-hit rate of the full collection: about 9.3%. Unless noted, no stated cut-off is given here; in the data, active means inhibition above about 30%; inactive means the rest.

SMILES	PostGolgi yeast	hDAT+cocaine	Ecoli tolC	PostGolgi ctrl	D1 allo mod	E coli WT exp	D1 PAM confirm	D1 no dopamine	Isoprot counter
O=C(CCc1ccccc1)Nc1cc(C(F)(F)F)ccc1Cl	6	-0.21	.	11	.	2	.	.	.
COCCN1CN(S(=O)(=O)c2ccccc2)c2nc3ccccc3nc21	5	-0.84	6	7	6.6*	-1	9164*	1496	+
CCCCc1[nH]nc2c1C1(C(=O)N(CC)c3ccccc31)C(C#N)=C(N)O2 (stereo not drawn)	6	-0.13	10	15	16*	0	13864*	1676	+
CN1CCN(Cc2nc3c(c(=O)n(C)c(=O)n3C)n2CCc2ccccc2)CC1	.	.	-8	.	0.039	.	.	.	.
Cc1noc(C)c1CSCC(=O)OCC(=O)NC1CCCCC1	5	.	-2	1	0.0055	-3	.	.	.
O=C(Nc1ccccc1C(=O)NCc1ccco1)c1ccccc1	10	-0.28	-3	6	5.3*	4	10828*	.	+
c1ccc(-c2nn3nnnc3c3ccccc23)cc1	-8	0.2	5	-3	12*	4	13348*	1552	+
COc1nc(N(C#N)CC(N)=O)nc(N2CCCC2)n1	9	0.74	-31	5	8.4*	2	20228*	1780	+
O=C(CSc1nnc(-c2ccc(OC(F)F)cc2)o1)NC(=O)NCc1ccco1	3	-0.85	-1	1	-0.6	-13	.	.	.
Cc1ccc(S(=O)(=O)c2cc3c(=O)n4ccccc4nc3n(Cc3ccco3)c2=N)cc1C	-6	0.39	17	23	6*	-16	13264*	1500	+
CC1CCN(CCOCCOc2ccc(Cl)cc2Br)CC1	22	0.1	.	27	.	23	.	.	.
COc1cccc(C2=NOC(C(=O)Nc3cccc(C(C)=O)c3)C2)c1OC (stereo not drawn)	5	0.47	12	2	3.6*	0	4760	1744	i
O=C(NC(NC(=O)c1ccccc1)c1ccccc1)c1ccccc1	-8	-0.92	.	3	.	-3	.	.	.
O=C(COc1ccc(Cl)cc1)N1CCCCC1	1	-0.14	.	13	.	5	.	.	.
COC(=O)c1c(NC(=O)c2ccccc2)sc(C(=O)c2ccccc2)c1C	0	0.17	.	-4	.	-6	.	.	.
COCCSc1nc2c(c(=O)[nH]c(=O)n2C)n1CCC(C)C	-6	.	-1	14	11*	4	21024*	1464	+
CCC(C)C(NC(C)=O)C(=O)NC(=O)NC(c1ccccc1)c1ccccc1 (stereo not drawn)	2	0.78	.	4	.	2	.	.	.
O=C(CSc1nc2ccccc2s1)NC(=O)NCc1ccco1	-5	-0.18	7	-1	5.9*	-4	8872*	1760	i
CCOC(=O)c1sc(NC(=O)Nc2ccc(Cl)cc2)nc1C	-7	-0.23	.	3	.	-9	.	.	.
CCCCNC(=O)C(c1ccc(OCC(=O)OC)c(C(=O)OC)c1)N(CCc1c[nH]c2ccccc12)C(=O)CCCCCN1C(=O)NC(c2ccc(-c3ccccc3)cc2)C(C(=O)OCc2ccccc2)=C1C (stereo not drawn)	.	-0.57	.	.	.	.	.	.	.
CSc1c(-c2ccccc2)nc2ccc(Cl)cc2c1C(=O)O	-2	-0.39	.	-3	.	-1	.	.	.
Brc1cnc(N2CCCC2)nc1N1CCOCC1	-6	0.14	23	11	6*	3	18712*	1620	+
COc1ccc(-c2nnc(CSc3nc4ccccc4c(=O)n3CC(C)C)o2)cc1OC	-11	-0.13	52	6	5.8*	-3	6848*	.	+
CC(C(=O)NC(=O)NC1CCCCC1)N1CCN(C(c2ccccc2)c2ccccc2)CC1 (stereo not drawn)	2	.	.	28	.	-1	.	.	.
Cn1c(CCNC(=O)c2ccccc2)nc2cc(NC(=O)C3CCCCC3)ccc21	-1	-0.29	.	-3	.	-2	.	.	.
COc1cc2c(cc1OC)CN(C(=O)CSc1n[nH]c(N)n1)CC2	3	0.44	-14	5	13*	9	16292*	1488	+
